Data on 96 compounds can be found in ChEMBL document CHEMBL4513216, “Probing the Open Global Health Chemical Diversity Library for Multistage-Active Starting Points for Next-Generation Antimalarials” (ACS Infect Dis, 2020).

A short description of the data set: Toxicity liver stage against HepG2, at 10uM. In kind it is cell-based. The conditions noted are these: human, HepG2-A16-CD81EGFP cells; read-out: INHIBITION
Further details: test concentration 10 uM, cell line HepG2-A16-CD81EGFP. A digest of the protocol: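 Uninfected HepG2-A16-CD81EGFP cells, 3 × 10^3 per well, 1536-well, plated on prespotted compound at 10 μM final, parasite-free screening media added to match infected plates; puromycin 10 μM positive, DMSO 0.5% negative; run in parallel with 48 h PbLuc assay at 37 °C, 5% CO2; viability by CellTiter-Glo luminescence, normalized to controls.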
Turning to `COc1cccc(CN2CC[C@H](c3nnc(-c4ccco4)o3)C2)c1`, the cytotoxicity at 10 µM is -1.34%.

Regarding `CC(=O)N1CCC(NC2(Cc3cc(CC(C)C)on3)COC2)CC1`, the cytotoxicity at 10 µM came out at 2.8%.

On to `CCc1c(C)sc2c1c(N)nc(=O)n2CCN1CCCCC1`, for which the cytotoxicity at 10 µM came out at 9.49%. With `COC(=O)N1CCc2ccccc2C1C(=O)NCc1cccs1` (stereo unspecified) the figure was -0.634%; with `O=C(C1CCCC1)N1C[C@H]2CNC[C@H]2C1`, 1.47%; with `CN(C)CC(=O)N1CC2(CCN(S(=O)(=O)c3ccccc3)C2)C1`, -6.34%. To `CCS(=O)(=O)N1CCC2(CC(=O)N(c3ccccc3C)C2)C1` (stereo unspecified) belongs 2.82%. To `Cc1ccc2c(c1)C1(CCNCC1)CC2OCC1CC1` (stereo unspecified) belongs 6.13%; to `COCc1nnn2c1CN(C(=O)c1ccnnc1)CCC2`, -0.461%; to `CCCN(CC)C(=O)c1nc2c(n1C)CCN(Cc1ccccc1)C2`, 7.28%. As to `O=c1[nH]cnc2[nH]c(N3CCNCC3)nc12`, the cytotoxicity at 10 µM was -4.31%. With `CCN(CC)S(=O)(=O)c1cnccc1N1CCN(C(C)C)CC1` the figure was -5.57%.

As to `COc1cccc2c1ccn2CC(=O)N[C@@H](CCSC)C(=O)O`, the cytotoxicity at 10 µM is 3.2%. For the compound `Cc1cnc(N2CCC3(CCCN(c4ccc(C)nn4)C3)C2)nc1` (stereo unspecified), the cytotoxicity at 10 µM was -20.7%. With `CCOc1ccc2nc(NC(=O)c3c(C(=O)O)cnn3C)sc2c1`, the cytotoxicity at 10 µM is 6.47%. With `COCC(=O)NCc1ccc(-c2ccccc2C(=O)O)cn1` the figure was -1.53%.

`COCCNc1ccc(CC2CCNC2)cn1` (stereo unspecified): the cytotoxicity at 10 µM was determined as 9.33%.

For `CC(=O)N1CCC(Cc2cnc(-c3c(C)nn(C)c3C)cn2)CC1`, the cytotoxicity at 10 µM is -11.8%. With `CNC(=O)C1(C)CCCN(c2cnccn2)C1` (stereo unspecified) the figure was -25.3%. In the case of `CNc1cc(C2CN(Cc3scnc3C)CCO2)nc(C)n1` (stereo unspecified), the cytotoxicity at 10 µM is -24.7%.

In the case of `COCCC(=O)N1CCC(C(=O)c2cc(C)cnc2N)CC1`, the cytotoxicity at 10 µM was -27.7%. With `COCC(=O)N1CCCCC1c1ccnc(Nc2cnccn2)n1` (stereo unspecified) the figure was -24.1%. As to `CC(C)CN1CCC(C(=O)NCCNC(=O)c2ccco2)CC1`, the cytotoxicity at 10 µM was -5.18%. `Cc1noc(C)c1CN(C)c1nccc(C(F)(F)F)n1`: the cytotoxicity at 10 µM was -4.73%. On to `Cc1nncn1CCNC(=O)C1SCCc2sccc21` (stereo unspecified), for which the cytotoxicity at 10 µM is 2.96%. Turning to `CN1CCC(Nc2ccc(Cl)cc2OCC(F)(F)F)C1=O` (stereo unspecified), the cytotoxicity at 10 µM came out at 5.02%. To `Cc1noc(OCC(=O)N2CCCCC2C)n1` (stereo unspecified) belongs 0.714%; to `Cc1cnn(CC(C)Nc2cnc3ccccc3n2)c1` (stereo unspecified), 14.5%; to `Cc1ccc(S(=O)(=O)N2CCOCC2C#N)c(F)c1` (stereo unspecified), 9.78%. To `O=C(NCc1cc(F)cc(Br)c1)C1(O)CCSCC1` belongs 3.6%; to `Cn1c(=O)[nH]c2cc(C(=O)OCC(F)F)ccc21`, -17.3%. To `CCCc1nnc(NC(=O)NC(CCO)c2cccs2)s1` (stereo unspecified) belongs -7.38%; to `O=C(NC1CCCN(c2ccc(OC(F)F)cc2)C1)c1cnccn1` (stereo unspecified), 0%.

On to `Cc1nc(-c2ccccc2)n(CC(=O)NC(C)C2CC2)n1` (stereo unspecified), for which the cytotoxicity at 10 µM is 7.44%. With `CC(C)C(Sc1nnc(NC2CC2)s1)C(=O)NCc1cccnc1` (stereo unspecified) the figure was -5.49%; with `Cc1nc(Cn2cc(I)cc(C)c2=O)oc1C`, 0.939%. As for `Cc1ccc(NCc2ncc(C(C)(C)C)o2)c(Cl)c1`, the cytotoxicity at 10 µM was -15.4%. To `CCC1CN(C(=O)COc2ccc(C(=O)NC3CC3)cc2)CCO1` (stereo unspecified) belongs -4.39%. With `O=S(=O)(Nc1ncccc1F)c1cc(Cl)cc2c1OCC2`, the cytotoxicity at 10 µM worked out at 1.6%.

Consider `O=C(c1c[nH]c2ccccc2c1=O)N1CCSCC1`, for which the cytotoxicity at 10 µM is -5.63%. As for `CCNC(=O)N1CCc2ccc(NC(=O)NCCOCC)cc21`, the cytotoxicity at 10 µM is -3.86%. Take `O=C(CCc1ccc(Cl)cc1)N1CCC(O)(C(F)(F)F)C1` (stereo unspecified): the cytotoxicity at 10 µM amounted to 1.16%.

As to `CCSc1cncc(N2CCC(C(=O)NC(C)C(C)C)CC2)n1` (stereo unspecified), the cytotoxicity at 10 µM is -1.81%. In the case of `Cc1cnn(CC2CN(CCS(=O)(=O)c3ccccc3)CCO2)c1` (stereo unspecified), the cytotoxicity at 10 µM is -3.08%.

Consider `O=C(NCCCN1CCOCC1)c1cc(-c2ccco2)[nH]n1`, for which the cytotoxicity at 10 µM was -15.4%. With `C1CCCN(c2nc(C3CC3)ns2)CC1` the figure was -12.3%. With `COCC1CN(C(=O)Cc2ccccn2)Cc2cn(CC3CC3)nc21` (stereo unspecified) the figure was -1.32%. Regarding `CN(C)S(=O)(=O)CCNc1ncc2c(n1)CCN2c1ccccc1`, the cytotoxicity at 10 µM is -5.6%.

Consider `CSc1ccccc1CN1C[C@H]2C(=O)N(CC3CC3)C[C@@]2(C(=O)O)C1`, for which the cytotoxicity at 10 µM amounted to 0.666%. With `CC(C)c1nc(N2CCC(N3CCCC(O)C3)CC2)c2cnn(C)c2n1` (stereo unspecified) the figure was -127%; with `Nc1cnc(-c2cccc3ccnn23)cn1`, -1.7%. As for `CC(C)(C)NC(=O)N1CCCn2nc(C(=O)Nc3ccccc3)cc2C1`, the cytotoxicity at 10 µM came out at 8.88%. Turning to `O=C(N[C@@H]1CCN(Cc2ccc(F)cc2F)C[C@H]1O)c1cccnc1`, the cytotoxicity at 10 µM is -10.4%.

Take `COCCn1ccnc1C1CCCN(C(=O)c2ccccc2C#N)C1` (stereo unspecified): the cytotoxicity at 10 µM is -0.675%.

As to `COC(=O)[C@@H]1C[C@@H](NC(=O)CN2C(=O)N(C)Cc3ccccc32)CN1C`, the cytotoxicity at 10 µM is -2.62%. To `Cc1ccc(C#N)c(N2CCC3(CCC(=O)N(CC(N)=O)C3)CC2)n1` belongs 0.845%; to `O=C(c1ccsc1)N1CCc2c(nc(-c3ccncc3)[nH]c2=O)C1`, -1.67%; to `CC(=O)c1ccc(N2CCC3(CCC(=O)N(C4CC4)C3)CC2)nc1`, 4.36%.

For `CC(NC(=O)c1coc(COc2cccc(F)c2)n1)c1nnc(N)s1` (stereo unspecified), the cytotoxicity at 10 µM was -144%.

For the compound `Cn1c(CN2CCCCC2)nnc1C1CCCN(C(=O)CCC(N)=O)C1` (stereo unspecified), the cytotoxicity at 10 µM came to 3.94%. To `CCN(CCc1nc2cc(C)ccc2[nH]1)C(=O)[C@@H](N)Cc1c[nH]cn1` belongs -3.78%; to `CSCc1noc(CNC(=O)C2CCN(C(=O)C3CCCC3)CC2)n1`, 9.98%. Consider `CN(C)[C@H]1CN(C(=O)c2ccc3sc4c(c3c2)CCNC4=O)C[C@@H]1O`, for which the cytotoxicity at 10 µM was -5.38%.

On to `Cc1nc[nH]c1CN1CCCn2nc(CN3CCC(F)(F)CC3)cc2C1`, for which the cytotoxicity at 10 µM is 0.13%. On to `CCNC(=O)[C@@H]1CCCN1C(=O)c1cccc(CCC(C)(C)O)c1`, for which the cytotoxicity at 10 µM amounted to 9.91%. With `Cc1nc(C2CCCN2C(=O)CCCn2cccn2)no1` (stereo unspecified) the figure was -4.77%; with `O=C(c1cc(C2CC2)[nH]n1)N1CCN(Cc2ccccc2)CC1`, -5.94%; with `CC(NCc1ccc(F)cc1)c1ccc2[nH]c(=O)[nH]c2c1` (stereo unspecified), -9.93%.

Consider `CCOc1ccc(C(=O)N2CCCC2c2c(C)nn(C)c2Cl)cn1` (stereo unspecified), for which the cytotoxicity at 10 µM is -12.4%.

Take `Cc1ccc(NC2CCN(C(=O)c3cc(C)no3)CC2)nn1`: the cytotoxicity at 10 µM is -11.6%.

For `CN(CC(=O)N1CCCC1c1cnn(C)c1)Cc1ccccc1` (stereo unspecified), the cytotoxicity at 10 µM was -4.38%. In the case of `Cc1nc(C2CCCN(C(=O)c3cc(-c4ccccc4)[nH]n3)C2)no1` (stereo unspecified), the cytotoxicity at 10 µM was -7.99%. On to `CCc1ncc2c(n1)CN(CC(=O)Nc1cc(C)no1)CC2`, for which the cytotoxicity at 10 µM was -16.9%. With `CC(C)COCC(NC(=O)c1cnccn1)c1ccco1` (stereo unspecified) the figure was -13.8%. To `CC(C)c1nc(CN(C)C2CCN(Cc3nnc(C4CC4)o3)C2)no1` (stereo unspecified) belongs 5.87%; to `c1ccc(CCCN2CCCC2Cn2cncn2)cc1` (stereo unspecified), -0.121%. Turning to `CC(C)CCOCCNC(=O)Nc1ccc(F)c(C(N)=O)c1`, the cytotoxicity at 10 µM was -11.6%. Consider `Cc1cc(C)n(C2CCCN(C(=O)CCOc3cccc(F)c3)C2)n1` (stereo unspecified), for which the cytotoxicity at 10 µM is -5.56%. With `O=C(Nc1cnn(CCN2CCOCC2)c1)c1ccccn1` the figure was -14.5%. With `Cc1ccc(-c2nc(CN3CCn4c(nnc4C4CC4)C3)co2)cc1` the figure was 5.17%; with `CN1[C@@H](C(=O)NCC2CC2)C[C@H]2CN(Cc3cccc(C#N)c3)C[C@H]21`, -8.22%; with `O=S(=O)(c1cccs1)N1CC[C@H]2[C@H]1CCN2c1ncccn1`, -0.861%. As to `Cc1ccoc1C(=O)N1C[C@@H](N2CCN(C)CC2)[C@H]2OCCC[C@H]21`, the cytotoxicity at 10 µM turned out to be 7.1%. With `CC(C)C(=O)N1CCCC2(CCCN2CC2CCCC2)C1` (stereo unspecified) the figure was 5.25%. With `CC(=O)N1CCC[C@@H](NCc2c[nH]c3ccccc23)[C@@H]1c1ccc(C)s1` the figure was -39%.

For the compound `CCN1CCCC12CCN(C(=O)c1nccn1C)CC2`, the cytotoxicity at 10 µM is 7.89%.

Turning to `O=S(=O)(C1CC1)N1CCOCC2(CCN(c3ccccn3)C2)C1` (stereo unspecified), the cytotoxicity at 10 µM worked out at 12.9%.

Regarding `c1cncc(OCc2noc3c2CN(Cc2cccs2)CC3)c1`, the cytotoxicity at 10 µM stood at 9.95%. In the case of `CN(C)C(=O)c1n[nH]c2c1CN(Cc1ccccn1)CC2`, the cytotoxicity at 10 µM is 3.17%. To `COCCN1C[C@@H]2[C@@H](OC)CCN(C(=O)Cc3ccccc3)[C@@H]2C1` belongs 3.5%. On to `COc1ccc(CN2C[C@@H]3COC[C@@H](CC(=O)N4CCCC4)[C@@H]3C2)cc1`, for which the cytotoxicity at 10 µM was -18.8%. To `CC[C@@H]1N(Cc2nccs2)CCC[C@]12CCC(=O)N2C` belongs 0.287%. With `O=C(c1ccoc1)N1CCO[C@]2(CCC[C@@H]2COCc2cccnc2)C1` the figure was 6.32%. With `Cc1ccc(C(=O)N2C[C@H]3CC[C@@H](C2)N(CC2CCC2)C3)s1` the figure was -4.2%. With `CC(C)c1ccc(NS(=O)(=O)C=c2[nH]c(=O)n3cccc3c2=O)cc1`, the cytotoxicity at 10 µM is -4.55%. Consider `O[C@@H]1CC(CNCc2ccc(Cl)cc2)(COc2cccnc2)C[C@@H]1O` (stereo partly specified), for which the cytotoxicity at 10 µM is -2.23%.
